We go through two compounds from PMC11500341 (Scientific Reports, 2024).

One test concerns MCF-7 cells. The experiment in a line: Cell migration. It is filed as cell-based. Conditions: after 48 h and 72 h. The essentials: (§1)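 Cells were seeded at 0.2 × 10^6 per 35 mm dish in DMEM with 10% FBS and left to adhere overnight at 37 °C in 5% CO2. Monolayers were scratched with a sterile pipette tip and imaged at time zero. They were then treated: control, 0.05% DMSO vehicle, three test compound levels, doxorubicin, and doxorubicin plus the top level. The scratched area was re-imaged at 24, 48 and 72 h.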

In a further test the test system is MDA-MB-231 cells. The experiment in a line: Cell migration. In kind it is cell-based. Conditions: after 48 h and 72 h. A digest of the protocol:
as §1

For test [1], the system named is Caspase 3/7 in MCF-7 cells. Kind of test: Caspase glow 3/7 assay, MCF-7. In kind it is cell-based. The settings on record: P3 300 μm / Dox 0.2 μm / Dox + P3 0.2 μm + 300 μm, p ≤ 0.0001.
Test [2] deals with Caspase 3/7 in MDA-MB-231 cells. The experiment in a line: Caspase glow 3/7 assay, MDA-MB-231. In kind it is cell-based. The settings on record: P3 300 μm / Dox 0.2 μm / Dox + P3 0.2 μm + 300 μm, p ≤ 0.0001. A digest of the protocol: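 MDA-MB-231 cells were seeded at 5 × 10^3 per well and adhered overnight. They were exposed to the test compound (P1 75, P2 150, P3 300), Dox 0.2 or Dox + P3 for 24, 48 or 72 h. Caspase-Glo 3/7 reagent (substrate/luciferase) was added, followed by 30–60 min at 25 °C. Luminescence was then read.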

A further test relates to Rac1. The experiment in a line: Western blot, Rac1 expression. It is filed as cell-based, human. The settings on record: P3 300 μm / Dox 0.2 μm / Dox + P3 0.2 μm + 300 μm, vs CT. The essentials: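 MCF-7 cells (DMEM, 10% FBS) were treated per group for 48 and 72 h. Lysate protein was measured by BCA, and 30 µg was run on 10% SDS-PAGE and transferred to PVDF. Blots were blocked in 5% milk/TBS-T for 2 h. Rabbit anti-Rac1 (1:250) and GAPDH (1:500) antibodies were applied overnight at 4 °C, then 2 h at room temperature. HRP secondary (1:4000) and ECL detection followed, with band densitometry.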
For orientation: In western blotting, separated proteins are transferred to a membrane and probed.

A further test concerns VEGF. The experiment in a line: Western blot, VEGF expression. It is filed as cell-based, human. The settings on record: MCF-7 and MDA-MB-231; after treatments. A digest of the protocol: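 MCF-7 and MDA-MB-231 lysates were taken 48 h and 72 h after the treatment groups. Protein was quantified by BCA and 30 µg run on 10% SDS-PAGE, then transferred to PVDF. Membranes were blocked 2 h in 5% milk in TBS-T. Mouse anti-human VEGF (1:300, in 5% BSA TBS-T) was applied overnight at 4 °C, then 2 h at room temperature. Detection used HRP goat anti-mouse (1:4000) and ECL, with band densitometry.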

The test system of the next test is breast-cancer cells. Conditions: cited from earlier work.
The subject of another test is Rac1 and Tiam1 complex. The settings on record: cited from earlier work.

As to `COc1cccc2c1C(=O)c1c(O)c3c(c(O)c1C2=O)C[C@@](O)(C(=O)CO)C[C@@H]3O[C@H]1C[C@H](N)[C@H](O)[C@H](C)O1` [Dox, Doxorubicin, reference compound], the “rate of cell proliferation and migration (ranking)” value was “slowest in Dox + P3 followed by Dox, P3, P2 and P1” with MCF-7 cells; “slowest in Dox + P3 followed by Dox, P3, P2 and P1” in the test with MDA-MB-231 cells. Moreover, the “fold change in RLU with respect to control (caspase 3/7)” value in test [1] (MCF-7, 48 h) was found to be 1.64; in test [1] (MCF-7, 72 h), 0.79; in test [2] (MDA-MB-231, 48 h) it was 0.84; in test [2] (MDA-MB-231, 72 h), 1.02. Besides, the “% change of protein expression” value in the test on Rac1 (MCF-7, 48 h) is given as 13.13%; in the test with Rac1 (MCF-7, 72 h), 43.31%; with Rac1 (MDA-MB-231, 48 h) it was 32.57%; with Rac1 (MDA-MB-231, 72 h) it was 31.39%. Further, in the test with VEGF, the “VEGF expression (in words)” value was “downregulated after treatments with peptide and Dox”.

`CCN(CC)CCCC(C)Nc1nc(C)cc(Nc2ccc3nc(C)cc(N)c3c2)n1` (stereo not shown) [NSC23766]: the “cell cycle arrest and apoptosis” value with breast-cancer cells is “induce G1 cell cycle arrest and apoptosis”. Also, the “inhibition of Rac1-Tiam1 interaction” value in the test on Rac1 and Tiam1 complex was “inhibits the interactions between Rac1 and Tiam1 complex”.
